In data set [1] the test system is BCRP. Description: qPCR of BCRP mRNA in BeWo trophoblast cells. Conditions: for inhibition of AEA-mediated down-regulation of BCRP mRNA: 0.1 μM, co-treatment with AEA 10 μM; for reversal of the effects of AEA on BCRP: SB366791 1 μM, GW6471 5 μM, GW9662 5 μM, PD98059. The data set is classed as cell-based, human. Background: In qPCR the cycle at which signal appears reflects the starting amount.

Data set [2] has as its system BCRP. Put plainly: Hoechst 33342 transport. It counts as cell-based, human.
For data set [3] the following is noted: cited from earlier work.
A further data set deals with BCRP promoter. Description: ChIP of p-CREB binding to the BCRP promoter in BeWo cells. The data set is classed as cell-based, human. The note with it: 1 h.
In data set [4] the test system is BCRP. Description: Western blot of BCRP protein in BeWo cells. The data set is classed as cell-based, human. Conditions: AEA 10 μM, 24 h. In short, it runs like this:
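BeWo cells exposed 24 h to AEA (10 μM) or vehicle; AEA was dissolved in ethanol. Cells were lysed in 20 mM Tris-HCl, 150 mM NaCl, 5 mM EDTA, 1% Triton X-100 with protease inhibitor cocktail. Western blotting detected BCRP at 72 kDa, with β-actin (42 kDa) as the loading control. Densitometry was performed.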
A general note: In western blotting, separated proteins are transferred to a membrane and probed.

In data set [5] the test system is BeWo cells. The note with it: for effect alone on BeWo cell viability: AEA 10 μM or Ko143 1 μM alone, data not shown.
For another data set, the system named is intracellular cAMP. Put plainly: Measurement of intracellular cAMP. Conditions: 1 h, BeWo. It counts as cell-based, human.
The subject of data set [6] is BCRP. Description: Zearalenone transport with HPLC measurement in BeWo cells. The data set is classed as cell-based, human. The note with it: for percent efflux of zearalenone: BeWo.
Data set [7] relates to syncytialization markers (hCGβ, syncytin-2, syncytin-1, hCGα). Put plainly: qPCR of syncytialization markers in BeWo trophoblast cells. It counts as cell-based, human. An outline of the steps:
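BeWo cells took AEA (ethanol vehicle) either at 10 μM over a time course (including 18, 24 and 48 h, with time-matched vehicle controls) or at 0.01-10 μM for 24 h. Cells were scraped into RNAzol and homogenized. Reverse transcription used 1000 ng RNA with random primers (25°C 10 min, 37°C 120 min, 85°C 5 min), followed by qPCR; mean ± SE, n = 4.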

Data set [8] has as its system BeWo cells.
For data set [9], the system named is syncytialization-related genes (hCGα, syncytin-1, syncytin-2). Put plainly: qPCR of syncytialization-related genes in human term placental explants. It counts as cell-based. In short, it runs like this:
(§1)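 Term placental explants were cultured 24 h with AEA (1 μM, 0.05% ethanol final), replenished after 12 h. Explants were snap-frozen and homogenized in RNAzol (bead homogenizer, 4 min, 40 Hz). Reverse transcription used 1000 ng RNA with random primers and MultiScribe (25°C 10 min, 37°C 120 min, 85°C 5 min), then qPCR. Values are means of 3 placentas (3-6 samples each) ± SE.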

The subject of data set [10] is BCRP. Description: Western blot of BCRP protein in human term placental explants. It counts as cell-based. Conditions: AEA 1 μM, 24 h, densitometry.
For a further data set, the system named is CREB. Description: Western blot of CREB phosphorylation in BeWo cells. Conditions: 1 h. It counts as cell-based, human.
For data set [11], the system named is BCRP. Description: qPCR of BCRP mRNA in human term placental explants. It counts as cell-based. Conditions: AEA 1 μM, 24 h. An outline of the steps: as §1
Another data set has as its system human placental explants. Put plainly: Morphology of placental explants. It counts as cell-based. Conditions: anandamide treatment; data not shown.
The subject of data set [12] is BCRP. Description: BODIPY-glyburide Transwell transport across BeWo monolayers. It counts as cell-based, human. Conditions: for reduction of transepithelial transport of BODIPY-glyburide: after 2 h.
[13] abbreviates: AEA 1 μM, 24 h, human term placental explants.
[14] abbreviates: forskolin 50 μM, 24h, data not shown.

Where “and” joins values, the source holds several entries; their conditions need not be identical. Equal values may be shown once. Entries after “also recorded” stand apart in the source; their conditions may differ.

With `Nc1ncnc2c1nc(Br)n2[C@@H]1O[C@@H]2COP(=O)(O)O[C@H]2[C@H]1O` [8-Br-cAMP], the “attenuation of AEA down-regulation of BCRP expression and efflux activity” value with BCRP [1] (8-Br-cAMP 1 mM, 24 h with AEA 10 μM, 24 h, BeWo) was “abrogated; also recorded: completely attenuated”. Besides, the “prevention of AEA lowering of Hoechst 33342 efflux” value in the data set on BCRP [2] (8-Br-cAMP 1 mM with AEA 10 μM, 24 h, BeWo) is on record as “completely prevented”. The “effect itself on Hoechst 33342 transport” value in the data set on BCRP [2] (8-Br-cAMP 1 mM, 24 h, BeWo) is “no effect”.

Regarding `CCCCC/C=C\C/C=C\C/C=C\C/C=C\CCCC(=O)NCCO` [AEA, anandamide], the half-life in vivo in data set [3] was under 5 min. Further, the “decrease of p-CREB binding to the BCRP promoter” value in the data set on BCRP promoter (AEA 10 μM) is 68%. Moreover, the BCRP protein expression entry with BCRP [4] is given as “reduced protein expression”. In addition, in the data set on BeWo cells [5], the “effect alone on BeWo cell viability” value is recorded as “Neither Ko143 nor AEA alone affected”. Further, the “basal intracellular levels of cAMP” value with intracellular cAMP (AEA 10 μM, control 34.8) is recorded as 12.4 pmol/mg protein. The “intracellular levels of cAMP” value in the data set on intracellular cAMP (forskolin 50 μM + AEA 10 μM) is recorded as 8,250 pmol/mg protein. Also, the “percent efflux of zearalenone” value with BCRP [6] (AEA 10 μM, 24 h) is 33%. Also, the “time of maximal reduction of BCRP mRNA” value in the data set on BCRP [1] (AEA 10 μM, BeWo, return to control levels by 48 h) stood at 24 h. Moreover, the “lowest concentration at which repression of BCRP was observed” value with BCRP [1] (BeWo cells) is reported as 10 nM. Further, the “decrease of BCRP mRNA expression” value in the data set on BCRP [1] (all AEA concentrations between 0.01 μM and 10 μM, 24 h, BeWo) was 30-50%. Moreover, the “lowering of hCGβ mRNA expression” value in data set [7] (AEA 0.01 μM, 24 h, BeWo) turned out to be 71%. The “lowering of syncytin-2 mRNA expression” value in data set [7] (AEA 1 μM, 24 h, BeWo) turned out to be 40%. For the same compound, in [7] (AEA 10 μM, 18 and 24 h, BeWo), the “decrease of hCGβ mRNA expression” value was 40-50% and the “decrease of syncytin-2 mRNA expression” value was 40-50%. In addition, the “expression of syncytin-1 or hCGα mRNAs” value in data set [7] (BeWo cells, data not shown) is given as “did not alter”. Further, the “reduction in the intracellular concentration of AEA” value in the data set with BeWo cells [8] (human, 30 min, 100 nM) is 44%. Further, in [9] (setting [13]), the “reduction of hCGα mRNA expression” value is 48% and the “reduction of syncytin-1 mRNA expression” value turned out to be 25%. Moreover, the “syncytin-2 mRNA expression” value in [9] (AEA treatment of placental explants, data not shown) is given as “unchanged”. Besides, the “effect on ability of BeWo cells to efflux Hoechst 33342” value in the data set on BCRP [2] (AEA 10 μM present during uptake and efflux phase (untreated cells)) was “did not impact”. Also, the “BCRP efflux activity (percent efflux of Hoechst 33342)” value in the data set on BCRP [2] (AEA 10 μM, 24 h pre-treatment, BeWo) is listed as 15%. Also, the “down-regulation of BCRP protein” value with BCRP [10] is 30%. For the same compound, in the data set on CREB (AEA 10 μM co-treated with forskolin 50 μM), the “forskolin-induced phosphorylation of CREB” value was “completely inhibited; also recorded: abolished”. Also, the “p-CREB relative to total CREB protein” value in the data set with CREB (AEA 10 μM) is given as “no p-CREB was detected”. The “reduction of BCRP mRNA expression” value with BCRP [11] is listed as 46%. Moreover, in the data set on human placental explants, the “changes to the morphology of the explants” value is given as “did not induce any visible changes”. For the same compound, the “reduction of transepithelial transport of BODIPY-glyburide” value with BCRP [12] (AEA 10 μM, 24 h) came out at 20%.

Take `COc1ccc(C(=O)c2c(C)n(CCN3CCOCC3)c3cc(I)ccc23)cc1` [AM630]: the “inhibition of AEA-mediated down-regulation of BCRP mRNA” value with BCRP [1] (24 h, BeWo) is “abrogated; also recorded: completely inhibited”.

For the compound `COc1cc(CNC(=O)CCCC/C=C/C(C)C)ccc1O` [Capsaicin], the “effect on BCRP expression” value in the data set with BCRP [1] (capsaicin 1 μM, 24 h, BeWo, data not shown) is recorded as “no effect”.

In the case of `CCC(=O)NC[C@H](Cc1ccc(OCCc2nc(-c3ccccc3)oc2C)cc1)N/C(C)=C\C(=O)c1ccc(C(F)(F)F)cc1` [GW6471], in the data set on BCRP [1] (BeWo, data not shown), the “reversal of the effects of AEA on BCRP” value is on record as “none of these chemicals reversed the effects of AEA”.

As for `O=C(Nc1ccccc1)c1cc([N+](=O)[O-])ccc1Cl` [GW9662], the “reversal of the effects of AEA on BCRP” value in the data set with BCRP [1] (BeWo, data not shown) is “none of these chemicals reversed the effects of AEA”.

Regarding `CCOc1ccc(-c2nc3ccc(-c4nc5ccc(N6CCN(C)CC6)cc5[nH]4)cc3[nH]2)cc1` [Hoechst 33342], in the data set on BCRP [2] (vehicle-treated/control BeWo cells, Hoechst 33342 5 μM), the “percent efflux of Hoechst 33342 taken up” value was 35% and 33%.

For the compound `COc1ccc2c3c([nH]c2c1)[C@H](CC(C)C)N1C(=O)[C@H](CCC(=O)OC(C)(C)C)NC(=O)[C@@H]1C3` [Ko143], in the data set on BeWo cells [5], the “effect alone on BeWo cell viability” value is recorded as “Neither Ko143 nor AEA alone affected”. In addition, the “percent efflux of zearalenone” value in the data set with BCRP [6] (Ko143 1 μM) worked out at 49%. In the data set on BeWo cells [8] (Ko143 1 μM, 3H-AEA 100 nM, BeWo), the “effect on AEA retention” value is “had no impact”. Further, the “BCRP efflux activity (percent efflux of Hoechst 33342)” value in the data set with BCRP [2] (Ko143 1 μM present during assay, BeWo) is 8%. Also, in the data set with BCRP [12] (Ko143 1 μM, present during assay), the “reduction of transepithelial transport of BODIPY-glyburide” value was determined as 32%.

As for `COc1cccc(-c2cc(=O)c3ccccc3o2)c1N` [PD98059], the “reversal of the effects of AEA on BCRP” value with BCRP [1] (BeWo, data not shown) was “none of these chemicals reversed the effects of AEA”.

Turning to `COc1cccc(NC(=O)/C=C/c2ccc(Cl)cc2)c1` [SB366791], the “reversal of the effects of AEA on BCRP” value in the data set with BCRP [1] (BeWo, data not shown) is “none of these chemicals reversed the effects of AEA”.

`C[C@H]1CCCC(=O)CCC/C=C/c2cc(O)cc(O)c2C(=O)O1` [ZLN, zearalenone]: the “percent efflux of accumulated zearalenone” value in the data set on BCRP [6] (vehicle-treated BeWo cells, zearalenone 50 μM) is given as 71%.

Consider `C=C[C@@]1(C)CC(=O)[C@]2(O)[C@@]3(C)[C@@H](O)CCC(C)(C)[C@@H]3[C@H](O)[C@H](OC(C)=O)[C@@]2(C)O1` [forskolin], for which, in the data set on BCRP promoter (co-treatment with AEA 10 μM and forskolin 50 μM), the “reduction in p-CREB binding to the BCRP promoter” value stood at 12%. Also, in the data set with intracellular cAMP (forskolin 50 μM), the “intracellular levels of cAMP” value is recorded as 12,800 pmol/mg protein. Moreover, the “inhibition of AEA-mediated reduction of BCRP transcription” value in the data set with BCRP [1] (setting [14]) was “partially inhibited”. In addition, the “effect on AEA-mediated reduction of Hoechst 33342 efflux” value with BCRP [2] (setting [14]) was “had no effect”. The CREB phosphorylation result in the data set on CREB (forskolin 50 μM) is given as “consistently increased”.

Take `Cc1c(C(=O)NN2CCCCC2)nn(-c2ccc(Cl)cc2Cl)c1-c1ccc(Cl)cc1` [rimonabant]: the “inhibition of AEA-mediated down-regulation of BCRP mRNA” value with BCRP [1] (24 h, BeWo) is listed as “only partially inhibited”.

As for `C[C@H]1CCC[C@H](O)CCCCCc2cc(O)cc(O)c2C(=O)O1` [α-ZRN, α-zearalanol], in the data set with BeWo cells [5] (human), the “LC50 values, AEA” value stood at 27.4 ± 9.1 µM and the “LC50 values, Ko143” value was found to be 36.0 ± 10.1 µM.

As to Lucifer yellow, the “percent of Lucifer yellow rejection” value in the data set on BCRP [12] (Lucifer yellow 20 μM, BeWo monolayer integrity) was 95.3 ± 3.7%.

Source of the values: paper PMC6391190 (Pharmacological research, 2019).
